Several values for one entry are separate records, joined by “and”; a condition that tells them apart may be missing. Equal entries are not always repeated.
Columns and labels:
Mus musculus [1] = organism: Mus musculus; experiment: (§1) Neurotoxic dose that causes minimal recognizable neurotoxicity in 50% of animals tested; type: functional
Outline: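 Mice dosed orally or intraperitoneally; neurotoxicity scored on five end points, including a positional sense test in which a hind leg lowered over a table edge should be quickly lifted back to a normal position. NTD50 is the dose giving minimal recognizable neurotoxicity in 50% of animals tested.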

Mus musculus [2] = organism: Mus musculus; experiment: Dose giving one-half of average maximal [40%] response in phenylquinone writhing assay; type: functional
Mus musculus [3] = experiment: Percent analgesia in phenylquinone writhing assay at 30 mg/kg; type: functional
Outline: (§2)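 Groups of 10 male mice were dosed orally with compound dissolved or suspended in 0.25% methylcellulose (0.25 mL per mouse). After the designated interval they were challenged ip with 0.25 mL of 0.02% phenylquinone in aqueous ethanol (95:5). Read-out is the percentage of mice protected from writhing.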

[4] = (§3) Ulcerogenic dose that produced gastric lesions, ulcers and/or hemorrhage in 50% of the animals tested; type: ADME, organism-based, Stomach; conditions: rat, in vivo; read-out: UD50 (the source's name)
Outline: (§4)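 Ten male Sprague–Dawley rats (ca. 160 g) were fasted 24 h with water available, then dosed po with compound or vehicle. At 4 h they were killed with CO2, and stomachs were opened along the greater curvature. A nonbiased observer scored ulcers, pitting or hemorrhagic spots. UD50 (lesions in 50% of animals) was determined by Litchfield–Wilcoxon.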

Mus musculus [5] = experiment: Percent analgesia in phenylquinone writhing assay at 100 mg/kg; type: functional; outline: as §2
Mus musculus [6] = experiment: Percent analgesia in phenylquinone writhing assay at 10 mg/kg; type: functional; outline: as §2
Mus musculus [7] = organism: Mus musculus; experiment: Dose giving one-half of average maximal [40%] response in carrageenan assay; type: functional
Mus musculus [8] = experiment: Compound was evaluated for the percent reduction of carrageenan induced edema in mice at dose of 150 mg/kg; type: functional
[9] = (§5) Compound was evaluated for the toxicity in mice; type: organism-based; conditions: mouse, in vivo
Mus musculus [10] = experiment: Compound was evaluated for the percent reduction of carrageenan induced edema in mice at dose of 40 mg/kg; type: functional
Mus musculus [11] = experiment: Compound was evaluated for the percent reduction of carrageenan induced edema in mice at dose of 200 mg/kg; type: functional
[12] = as §1; type: toxicity, organism-based; conditions: mouse, in vivo; read-out: NTD50
Outline: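 NTD50 in mice is the oral or intraperitoneal dose causing minimal recognizable neurotoxicity in 50% of animals, judged by five end points, including a positional sense test (hind leg lowered over a table edge should be lifted back).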

Rattus norvegicus [13] = organism: Rattus norvegicus; experiment: as §3; type: functional, Stomach; outline: as §4
Rattus norvegicus [14] = experiment: Compound was evaluated in the developed adjuvant arthritis assay at a dose of 10 mg/kg for the percent reduction of carrageenan induced edema (LHF) on 22nd day; type: functional
Outline: (§6)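 Rats received 0.1 mL heat-killed Mycobacterium tuberculosis suspension (3.5 mg/mL) into the left hind footpad on day 1. On day 20, animals with developed arthritis (all four paws swollen, tail and ears involved) were used. Oral gavage in 0.25% methylcellulose (0.005 mL/g) on days 20 and 22. Hind paw volumes were recorded daily on days 20–23. Mean group volume is expressed as percent change from day 20.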

Rattus norvegicus [15] = experiment: Compound was evaluated in the developed adjuvant arthritis assay at a dose of 3 mg/kg for the percent reduction of carrageenan induced edema (LHF) on 22nd day; type: functional; outline: as §6
Rattus norvegicus [16] = experiment: Compound was evaluated in the developed adjuvant arthritis assay at a dose of 30 mg/kg for the percent reduction of carrageenan induced edema (LHF) on 23rd day; type: functional; outline: as §6
Rattus norvegicus [17] = experiment: Compound was evaluated in the developed adjuvant arthritis assay at a dose of 30 mg/kg for the percent reduction of carrageenan induced edema (LHF) on 21st day; type: functional; outline: as §6
Rattus norvegicus [18] = experiment: Compound was evaluated in the developed adjuvant arthritis assay at a dose of 3 mg/kg for the percent reduction of carrageenan induced edema (LHF) on 23rd day; type: functional; outline: as §6
Mus musculus [19] = organism: Mus musculus; experiment: as §5; type: organism-based; conditions: in vivo
Rattus norvegicus [20] = experiment: Compound was evaluated in the developed adjuvant arthritis assay at a dose of 10 mg/kg for the percent reduction of carrageenan induced edema (LHF) on 23rd day; type: functional; outline: as §6
Rattus norvegicus [21] = experiment: Compound was evaluated in the developed adjuvant arthritis assay at a dose of 10 mg/kg for the percent reduction of carrageenan induced edema (LHF) on 21st day; type: functional; outline: as §6
Mus musculus [22] = experiment: Compound was evaluated for the percent reduction of carrageenan induced edema in mice at dose of 25 mg/kg; type: functional
Mus musculus [23] = experiment: Compound was evaluated for the percent reduction of carrageenan induced edema in mice at dose of 50 mg/kg; type: functional
Rattus norvegicus [24] = experiment: Compound was evaluated in the developed adjuvant arthritis assay at a dose of 3 mg/kg for the percent reduction of carrageenan induced edema (LHF) on 21st day; type: functional; outline: as §6
Rattus norvegicus [25] = experiment: Compound was evaluated in the developed adjuvant arthritis assay at a dose of 30 mg/kg for the percent reduction of carrageenan induced edema (LHF) on 22nd day; type: functional; outline: as §6
Mus musculus [26] = experiment: Compound was evaluated for the percent reduction of carrageenan induced edema in mice at dose of 3 mg/kg; type: functional
Mus musculus [27] = experiment: Compound was evaluated for the percent reduction of carrageenan induced edema in mice at dose of 10 mg/kg; type: functional
Mus musculus [28] = experiment: Compound was evaluated for the percent reduction of carrageenan induced edema in mice at dose of 30 mg/kg; type: functional
Mus musculus [29] = experiment: Percent analgesia in phenylquinone writhing assay at 3 mg/kg; type: functional; outline: as §2
[30] = Lethal dose evaluated in NPP assay; type: toxicity, organism-based; conditions: mouse, in vivo
Mus musculus [31] = experiment: Compound was evaluated for the percent reduction of carrageenan induced edema in mice at dose of 75 mg/kg; type: functional

In the case of Cc1ccc(C(=O)c2ccc(CC(=O)O)n2C)cc1 [TOLMETIN], the NTD50 (Mus musculus [1]) is reported as >1000 mg/kg, the ED50 (Mus musculus [2]) is reported as 22 mg/kg and the Analgesia (Mus musculus [3]) is reported as 60%. For the same molecule, the TD50 [4] was 63 mg/kg, the Analgesia (Mus musculus [5]) was 80% and the Analgesia (Mus musculus [6]) was 40%. For the same molecule, the ED50 (Mus musculus [7]) was 20 mg/kg.
With CCOC(=O)Cc1ccc(C2=CSC3=NCCN23)cc1 the Reduction (Mus musculus [8]) was 0% and the LD50 [9] was 180 mg/kg.
With CC1=C(C(=O)Nc2c(C)cc(C)cc2C)SC2=NCCN21 the LD50 [9] was 60 mg/kg and the Reduction (Mus musculus [10]) was 11%.
With CC1(C)SC2=NC3CCCCC3N2C1(O)c1ccccc1 (stereo not drawn) the Reduction (Mus musculus [11]; 200 mg/kg) was 15% and 30%.
Work on COc1ccc2cc([C@H](C)C(=O)O)ccc2c1 [NAPROXEN] yielded a TD50 [12] of 370 mg/kg and a UD50 (Rattus norvegicus [13]) of 10 mg/kg.
With CC1=CSC2=NC3CCCCC3N12 (trans isomer) the Reduction (Rattus norvegicus [14]) was 18%, the Reduction (Rattus norvegicus [15]) was 2% and the Reduction (Rattus norvegicus [16]) was 18%. It also gave a Reduction (Rattus norvegicus [17]) of 10%, a Reduction (Rattus norvegicus [18]) of 2% and an LD50 (Mus musculus [19]) of 20 mg/kg. The Reduction (Rattus norvegicus [20]) was 19%, the Reduction (Rattus norvegicus [21]) was 10% and the Reduction (Mus musculus [22]) was 76%. The Reduction (Mus musculus [23]) was 100%, the Reduction (Rattus norvegicus [24]) was 0% and the Reduction (Rattus norvegicus [25]) was 19%.
For c1ccc(C2=C(c3ccccc3)N3CCN=C3S2)cc1, the LD50 [9] was 40 mg/kg and the Reduction (Mus musculus [22]) was 14%.
Work on CC1(O)CSC2=NC3CCCCC3N21 (stereo not drawn) yielded a Reduction (Rattus norvegicus [14]) of 2%, a Reduction (Mus musculus [26]) of 10% and a Reduction (Rattus norvegicus [20]) of 11%. For the same molecule, the Reduction (Rattus norvegicus [21]) was 3%, the Reduction (Mus musculus [22]) was 7% and the Reduction (Mus musculus [23]) was 45%. The Reduction (Mus musculus [27]) was 15% and the Reduction (Mus musculus [28]) was 7%.
OC1(C(F)(F)F)CSC2=NC3CCCCC3N21 (stereo not drawn) showed a Reduction (Mus musculus [11]) of 18%.
In the case of CC(C)Cc1ccc(C(C)C(=O)O)cc1 (stereo not drawn) [IBUPROFEN], the Analgesia (Mus musculus [29]) is reported as 30%, the LD50 [30] is reported as > 1000 mg/kg and the NTD50 (Mus musculus [1]) is reported as 470 mg/kg. The UD50 (Rattus norvegicus [13]) was 60 mg/kg, the Analgesia (Mus musculus [3]) was 90% and the Analgesia (Mus musculus [6]) was 50%.
CC1=C(C(=O)N2C(C)CCC2C)SC2=NCCN21 (stereo not drawn) gave an LD50 [9] of 240 mg/kg and a Reduction (Mus musculus [11]) of 20%.
Work on CC1=C(C(=O)Nc2ccccc2F)SC2=NCCN21 yielded an LD50 [9] of 100 mg/kg and a Reduction (Mus musculus [31]) of 15%.
In the case of CCCCC1C(=O)N(c2ccccc2)N(c2ccccc2)C1=O [PHENYLBUTAZONE], the LD50 [30] is reported as > 300 mg/kg, the NTD50 (Mus musculus [1]) is reported as 690 mg/kg and the UD50 (Rattus norvegicus [13]) is reported as 75 mg/kg. It also gave an ED50 (Mus musculus [2]) of 64 mg/kg and an ED50 (Mus musculus [7]) of 50 mg/kg.
For CC1=C(C(=O)Nc2cccc(C(F)(F)F)c2)SC2=NCCN21, the LD50 [9] was 240 mg/kg and the Reduction (Mus musculus [11]) was 36%.
With Cc1cc(C)c(NC(=O)C2=C(c3ccccc3)N3CCN=C3S2)c(C)c1 the LD50 [9] was 80 mg/kg and the Reduction (Mus musculus [23]) was 23%.
CC1=CSC2=NC(C)(C)CN12 showed an LD50 [9] of 60 mg/kg and a Reduction (Mus musculus [10]) of 0%.

Source: ChEMBL document CHEMBL1121836, “Effect of structural change on acute toxicity and antiinflammatory activity in a series of imidazothiazoles and thiazolobenzimidazoles” (J Med Chem, 1981)
